Laboratory results from ChEMBL document CHEMBL3612041, “Combating highly resistant emerging pathogen Mycobacterium abscessus and Mycobacterium tuberculosis with novel salicylanilide esters and carbamates” (Eur J Med Chem, 2015).
≈ marks a conversion by molar mass, not a printed value.

Legend:
[1] = Selectivity index, ratio of IC50 for human MONO-MAC-6 cells to MIC for Mycobacterium tuberculosis H37Rv ATCC 27294; assay type: toxicity; settings: read-out: Selectivity Index
[2] = Selectivity index, ratio of IC50 for human MONO-MAC-6 cells to MIC for Mycobacterium abscessus ATCC 19977; assay type: toxicity; settings: read-out: Selectivity Index
[3] = tested on: MONO-MAC-6; test: Cytostatic activity against human MONO-MAC-6 cells assessed as cell viability after 16 hrs by MTT assay; assay type: cell-based; settings: MONO-MAC-6, 16 h
Summary of the method: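 MonoMac6 cells kept in RPMI-1640 with 10% FCS, 2 mM L-glutamine and gentamycin at 37 °C, 5% CO2. Cells plated 10⁵ per well and treated after 24 h for 16 h in serum-free RPMI (1.0 v/v% DMSO), 5×10⁻² to 10² µM. MTT at 367 µg/mL final for 3.5 h, crystals dissolved in DMSO, OD540 minus OD620. Cytotoxicity % versus untreated control fitted sigmoidally for IC50. Two independent experiments, 4–8 parallels.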

[4] = tested on: Mycobacteroides abscessus; test: Antimycobacterial activity against Mycobacterium abscessus ATCC 19977 after 7 days by serial dilution method; assay type: functional
Summary of the method: (§1)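 Serial dilution in in-house Sula semisynthetic medium, pH 6.5. Compounds added as DMSO solutions at 10 doses, final 0.05–100 µg/mL. Incubation at 37 °C, 7 days for M. abscessus and 28 days for M. tuberculosis strains. MIC taken as the lowest concentration giving visible growth inhibition, confirmed by CFU on drug-free Löwenstein-Jensen medium after further equal incubation. Repeated at least twice.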

[5] = Solubility of the compound in RPMI-1640/Sula media by spectrophotometric analysis; assay type: physicochemical
Summary of the method: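 Solubility measured under assay conditions in RPMI and Sula media with 1 v/v% DMSO. Undissolved compound removed on a PVDF filter. 120 µL filtrate mixed with 80 µL acetonitrile, and concentration measured spectrophotometrically.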

[6] = tested on: Mycobacterium tuberculosis; test: Antimycobacterial activity against Mycobacterium tuberculosis H37Rv ATCC 27294 after 28 days by serial dilution method; assay type: functional; settings: for MIC: Mycobacterium tuberculosis, H37Rv ATCC 27294, 672 h; summary of the method: as §1
[7] = tested on: Mycobacteroides abscessus; test: Potency index, ratio of ciprofloxacin MIC to compound MIC for Mycobacterium abscessus ATCC 19977; assay type: functional
[8] = tested on: Mycobacteroides abscessus; test: Potency index, ratio of gentamicin MIC to compound MIC for Mycobacterium abscessus ATCC 19977; assay type: functional
[9] = Mycobacteroides abscessus, ATCC 19977, 168 h

Row | Molecule | selectivity ratio [1] | selectivity ratio [2] | IC50 [3] [µM] | Activity [4] [CFU] | MIC [4, 9] [µM] | solubility [5] [µM] | Activity [6] [CFU] | MIC [6] [µM] | Ratio [7] | Ratio [8] | MIC [4] [µM]
1 | O=C(NCCCl)Oc1ccc(Br)cc1C(=O)Nc1ccc(C(=O)c2ccccc2)cc1 | 3.1 | 0.6 | 24.9 | 0 | 40 (≈ 20.1 µg/mL) | < 50 | 2 | 8 (≈ 4.01 µg/mL) | – | – | –
2 | O=C(O)c1cn(C2CC2)c2cc(N3CCNCC3)c(F)cc2c1=O [CIPROFLOXACIN] | – | – | – | – | 3 (≈ 0.994 µg/mL) | – | – | – | – | – | –
3 | O=C(Oc1ccc(Cl)cc1C(=O)Nc1ccc(C(F)(F)F)cc1)c1cnc(Cl)cn1 | 1 | 0.2 | 1.1 | 0 | 5.5 (≈ 2.51 µg/mL) | < 100 | 3 | 1.1 (≈ 0.502 µg/mL) | – | – | –
4 | O=C(NCCCCl)Oc1ccc(Br)cc1C(=O)Nc1ccc(C(=O)c2ccccc2)cc1 | 1.4 | 0.3 | 12.6 | 0 | 38.9 (≈ 20.1 µg/mL) | < 50 | 2 | 8.7 (≈ 4.49 µg/mL) | – | – | –
5 | CCCNC(=O)Oc1ccc(Cl)cc1C(=O)Nc1ccc(Cl)c(Cl)c1 | 35 | 5.4 | 7 | 0 | 1.3 (≈ 0.522 µg/mL) | < 50 | 0 | 0.2 (≈ 0.0803 µg/mL) | – | – | –
6 | O=C(Oc1ccc(Cl)cc1C(=O)Nc1ccc(Cl)c(Cl)c1)c1cnc(Cl)cn1 | 9.2 | 9.2 | 10.1 | 0 | 1.1 (≈ 0.503 µg/mL) | < 100 | 10 | 1.1 (≈ 0.503 µg/mL) | – | – | –
7 | O=C(NCCCl)Oc1ccc(Br)cc1C(=O)Nc1ccc(Cl)c(Cl)c1 | 34.5 | 34.5 | 6.9 | 0 | 0.2 (≈ 0.0933 µg/mL) | < 50 | 2 | 0.2 (≈ 0.0933 µg/mL) | 15 | 53 | –
8 | CCCNC(=O)Oc1ccc(Cl)cc1C(=O)Nc1ccc(C(=O)c2ccccc2)cc1 | 2 | 0.8 | 18.7 | 0 | 22.9 (≈ 10 µg/mL) | < 50 | 3 | 9.2 (≈ 4.02 µg/mL) | – | – | –
9 | NNC(=O)c1ccncc1 [ISONIAZID] | – | – | – | 26 | 292 (≈ 40 µg/mL) | – | 0 | 1.17 (≈ 0.16 µg/mL) | – | – | –
10 | O=C(NCCCCl)Oc1ccc(Cl)cc1C(=O)Nc1ccc(C(=O)c2ccccc2)cc1 | 1.9 | 0.4 | 16.1 | 0 | 42.5 (≈ 20 µg/mL) | < 50 | 3 | 8.5 (≈ 4.01 µg/mL) | – | – | –
11 | O=C(Oc1ccc(Br)cc1C(=O)Nc1ccc(Cl)c(Cl)c1)c1cnc(Cl)cn1 | 2.9 | 5.7 | 5.7 | 0 | 1 (≈ 0.502 µg/mL) | < 100 | 1 | 2 (≈ 1 µg/mL) | – | – | –
12 | O=C(Nc1ccc(Cl)c(Cl)c1)c1cc(Br)ccc1O | 2.5 | 0.5 | 3.5 | 0 | 7 (≈ 2.53 µg/mL) | < 100 | 2 | 1.4 (≈ 0.505 µg/mL) | – | – | –
13 | O=C(NCCCl)Oc1ccc(Cl)cc1C(=O)Nc1ccc(Cl)c(Cl)c1 | 3.8 | 3.8 | 4.6 | 0 | 1.2 (≈ 0.507 µg/mL) | < 50 | 2 | 1.2 (≈ 0.507 µg/mL) | – | – | –
14 | O=C(Nc1ccc(Cl)c(Cl)c1)c1cc(Cl)ccc1O | 2.3 | 1.1 | 3.6 | 0 | 3.2 (≈ 1.01 µg/mL) | < 100 | 2 | 1.6 (≈ 0.507 µg/mL) | – | – | –
15 | O=C(NCCCl)Oc1ccc(Br)cc1C(=O)Nc1ccc(C(F)(F)F)cc1 | 23.3 | 2.2 | 9.3 | 0 | 4.3 (≈ 2 µg/mL) | < 50 | 0 | 0.4 (≈ 0.186 µg/mL) | – | – | –
16 | O=C(NCCCl)Oc1ccc(Cl)cc1C(=O)Nc1ccc(C(F)(F)F)cc1 | 15.2 | 6.3 | 7.6 | 0 | 1.2 (≈ 0.505 µg/mL) | < 50 | 1 | 0.5 (≈ 0.211 µg/mL) | – | – | –
17 | GENTAMICIN | – | – | – | – | – | – | – | – | – | – | 10.5
18 | O=C(Nc1ccc(C(F)(F)F)cc1)c1cc(Cl)ccc1O | – | – | 5.3 | 0 | 3.2 (≈ 1.01 µg/mL) | – | 0 | 1.6 (≈ 0.505 µg/mL) | – | – | –
19 | O=C(c1ccccc1)c1ccc(NC(=O)c2cc(Br)ccc2O)cc1 | 1.7 | 0.9 | 21.8 | 0 | 25.3 (≈ 10 µg/mL) | < 50 | 2 | 12.7 (≈ 5.03 µg/mL) | – | – | –
20 | O=C(c1ccccc1)c1ccc(NC(=O)c2cc(Cl)ccc2O)cc1 | 3.4 | 1.7 | 48 | 0 | 28.5 (≈ 10 µg/mL) | < 50 | 3 | 14.2 (≈ 5 µg/mL) | – | – | –
21 | O=C(NCCCCl)Oc1ccc(Cl)cc1C(=O)Nc1ccc(C(F)(F)F)cc1 | 17.6 | 44 | 8.8 | 0 | 0.2 (≈ 0.087 µg/mL) | < 50 | 1 | 0.5 (≈ 0.218 µg/mL) | 15 | 53 | –
22 | O=C(NCCCl)Oc1ccc(Cl)cc1C(=O)Nc1ccc(C(=O)c2ccccc2)cc1 | 4.3 | 0.9 | 37.8 | 0 | 43.6 (≈ 19.9 µg/mL) | < 50 | 2 | 8.7 (≈ 3.98 µg/mL) | – | – | –
23 | O=C(NCCCCl)Oc1ccc(Br)cc1C(=O)Nc1ccc(Cl)c(Cl)c1 | 23.8 | 4.5 | 9.5 | 0 | 2.1 (≈ 1.01 µg/mL) | < 50 | 2 | 0.4 (≈ 0.192 µg/mL) | – | – | –
24 | O=C(NCCCCl)Oc1ccc(Cl)cc1C(=O)Nc1ccc(Cl)c(Cl)c1 | 1.1 | 2.1 | 2.5 | 0 | 1.2 (≈ 0.523 µg/mL) | < 50 | 0 | 2.3 (≈ 1 µg/mL) | – | – | –
